According to ChEMBL document CHEMBL1275408, “A chemical genomic screen in Saccharomyces cerevisiae reveals a role for diphthamidation of translation elongation factor 2 in inhibition of protein synthesis by sordarin” (2008):
Active and inactive are the calls of the source. The calls are words filed in the database; no cut-off is given here.

Legend:
Saccharomyces cerevisiae [1] = assay: Antifungal activity against Saccharomyces cerevisiae BY4741 harboring YDR020C mutation in unknown gene by spectrophotometry; assay type: functional
In short: (§1)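 Haploid MATa BY4741 KanMX4 deletion strains pinned from frozen stocks into YPD + G418 (150 mg/liter), grown 3 days at 28°C to confluence, then pin-replicated into SC liquid with no drug or sordarin derivative GM193663 (2 ng/ml sensitivity; 62.5 ng/ml resistance). 28°C, OD595 read every 24 h for 5 days; growth scored relative to wild type on same plate and to untreated mutant.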

Saccharomyces cerevisiae [2] = assay: Antifungal activity against Saccharomyces cerevisiae BY4741 harboring SSQ1 YLR369W mutant gene assessed as reduction in fungal growth at 2 ng/ml by spectrophotometry; assay type: functional, organism-based
In short: (§2)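 Deletion strains (BY4741 background) pre-grown 3 days at 28°C in YPD + G418 (150 mg/liter), then pin-replicated into SC liquid containing 2 ng/ml GM193663 or no drug. 28°C, OD595 every 24 h over 5 days; growth scored against wild type on same plate and against drug-free mutant control; hits retested at least in duplicate at 2 ng/ml.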

Saccharomyces cerevisiae [3] = assay: Antifungal activity against Saccharomyces cerevisiae BY4741 harboring CUE1 YMR264W mutant gene by spectrophotometry; assay type: functional
In short: (§3)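 Screen of BY4741 KanMX4 deletion strains pre-grown 3 days at 28°C in YPD with G418 (150 mg/liter), then pinned into liquid SC containing GM193663. The sensitivity screen used 2 ng/ml; the resistance screen used 62.5 ng/ml, with validation at 62.5, 125 and 500 ng/ml. OD595 was read every 24 h over 5 days at 28°C. Growth was scored relative to wild type and to drug-free controls. Retests were at least in duplicate.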

Saccharomyces cerevisiae [4] = assay: Antifungal activity against Saccharomyces cerevisiae BY4741 harboring NAT3 YPR131C mutant gene by spectrophotometry; assay type: functional; in short: as §1
Saccharomyces cerevisiae [5] = assay: Antifungal activity against Saccharomyces cerevisiae BY4741 harboring SUR2 YDR297W mutant gene by spectrophotometry; assay type: functional; in short: as §1
Saccharomyces cerevisiae [6] = assay: Antifungal activity against Saccharomyces cerevisiae BY4741 harboring deletion mutation in dph3 gene at 300 to 500 ng/ml after 24 hrs by liquid growth assay; assay type: functional
Saccharomyces cerevisiae [7] = assay: Antifungal activity against Saccharomyces cerevisiae BY4741 harboring RPS11A YDR025W mutant gene by spectrophotometry; assay type: functional; in short: as §1
Saccharomyces cerevisiae [8] = assay: Antifungal activity against Saccharomyces cerevisiae BY4741 harboring MGT1 YDL200C mutant gene by spectrophotometry; assay type: functional; in short: as §3
Saccharomyces cerevisiae [9] = assay: Antifungal activity against Saccharomyces cerevisiae BY4741 harboring YLR125W mutation in unknown gene by spectrophotometry; assay type: functional
In short: (§4)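 Deletion strains from the nonessential haploid MATa BY4741 collection (KanMX4 replacement) were grown in YPD with G418 at 28°C for 3 days, then pinned into liquid SC with or without sordarin derivative GM193663 (2 ng/ml for sensitivity, 62.5 ng/ml for resistance). Cultures were kept at 28°C and read at OD595 every 24 h for 5 days. Growth was scored against wild type on the same plate and against the drug-free control. Hits were retested at least in duplicate.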

Saccharomyces cerevisiae [10] = assay: Antifungal activity against Saccharomyces cerevisiae BY4741 harboring YBR141C mutation in unknown gene by spectrophotometry; assay type: functional; in short: as §1
Saccharomyces cerevisiae [11] = assay: Antifungal activity against Saccharomyces cerevisiae BY4741 harboring LYS14 YDR034C mutant gene by spectrophotometry; assay type: functional; in short: as §3
Saccharomyces cerevisiae [12] = assay: Antifungal activity against Saccharomyces cerevisiae BY4741 harboring YHL041W mutation in unknown gene by spectrophotometry; assay type: functional; in short: as §4
Saccharomyces cerevisiae [13] = assay: Antifungal activity against Saccharomyces cerevisiae BY4741 harboring MRPL37 YBR268W mutant gene by spectrophotometry; assay type: functional; in short: as §1
Saccharomyces cerevisiae [14] = assay: Antifungal activity against Saccharomyces cerevisiae BY4741 harboring YER184C mutation in unknown gene by spectrophotometry; assay type: functional; in short: as §4
Saccharomyces cerevisiae [15] = assay: Antifungal activity against Saccharomyces cerevisiae BY4741 harboring EAF3 YPR023C mutant gene by spectrophotometry; assay type: functional; in short: as §3
Saccharomyces cerevisiae [16] = assay: Antifungal activity against Saccharomyces cerevisiae BY4741 harboring LDB17 YDL146W mutant gene by spectrophotometry; assay type: functional; in short: as §3
Saccharomyces cerevisiae [17] = assay: Antifungal activity against Saccharomyces cerevisiae BY4741 harboring NOT5 YPR072W mutant gene assessed as reduction in fungal growth at 2 ng/ml by spectrophotometry; assay type: functional, organism-based; in short: as §2
Saccharomyces cerevisiae [18] = assay: Antifungal activity against Saccharomyces cerevisiae BY4741 assessed as reduction in fungal growth up to 500 ng/ml for 72 hrs by spectrophotometry; assay type: functional, organism-based
In short: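 BY4741 grown overnight in SC (synthetic complete) medium, then inoculated into microtiter wells of SC medium containing successive twofold dilutions of sordarin starting at 500 ng/ml (range 0–500 ng/ml). Cultures incubated at 28°C, and growth followed as a growth inhibition curve.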

Saccharomyces cerevisiae [19] = assay: Antifungal activity against Saccharomyces cerevisiae BY4741 harboring GGC1 YDL198C mutant gene by spectrophotometry; assay type: functional; in short: as §3
Saccharomyces cerevisiae [20] = assay: Antifungal activity against Saccharomyces cerevisiae BY4741 harboring deletion mutation in dph4 gene at 300 to 500 ng/ml after 24 hrs by liquid growth assay; assay type: functional
Saccharomyces cerevisiae [21] = assay: Antifungal activity against Saccharomyces cerevisiae BY4741 harboring YOL079W mutation in unknown gene by spectrophotometry; assay type: functional; in short: as §4
Saccharomyces cerevisiae [22] = assay: Antifungal activity against Saccharomyces cerevisiae BY4741 harboring CTF3 YLR381W mutant gene by spectrophotometry; assay type: functional; in short: as §3
Saccharomyces cerevisiae [23] = assay: Antifungal activity against Saccharomyces cerevisiae BY4741 harboring HEM14 YER014W mutant gene assessed as reduction in fungal growth at 2 ng/ml by spectrophotometry; assay type: functional, organism-based
In short: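 Haploid BY4741 KanMX4 deletion strains pre-grown in YPD with G418 (150 mg/liter) for 3 days at 28°C. They were then pin-replicated into liquid SC with sordarin derivative GM193663 at 2 ng/ml, or without drug. Plates were incubated at 28°C and OD595 read every 24 h for 5 days. Growth was scored against wild type on the same plate and against the drug-free mutant. Hits were retested at least in duplicate.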

Saccharomyces cerevisiae [24] = assay: Antifungal activity against Saccharomyces cerevisiae BY4741 harboring YLR202C mutation in unknown gene by spectrophotometry; assay type: functional; in short: as §4
Saccharomyces cerevisiae [25] = assay: Antifungal activity against Saccharomyces cerevisiae BY4741 harboring RPL1B YGL135W mutant gene by spectrophotometry; assay type: functional; in short: as §1
Saccharomyces cerevisiae [26] = assay: Antifungal activity against Saccharomyces cerevisiae BY4741 harboring CPR6 YLR216C mutant gene by spectrophotometry; assay type: functional; in short: as §3
Saccharomyces cerevisiae [27] = assay: Antifungal activity against Saccharomyces cerevisiae BY4741 harboring QRI7 YDL104C mutant gene by spectrophotometry; assay type: functional; in short: as §1
Saccharomyces cerevisiae [28] = assay: Antifungal activity against Saccharomyces cerevisiae BY4741 harboring DSK2 YMR276W mutant gene by spectrophotometry; assay type: functional; in short: as §3
Saccharomyces cerevisiae [29] = assay: Antifungal activity against Saccharomyces cerevisiae BY4741 harboring deletion mutation in dph2 gene at 100 ng/ml by plate assay; assay type: functional, organism-based
In short: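 Spot test on solid SC glucose plates with or without 100 ng/ml sordarin. Drops of 10^5 cells plus 10-fold serial dilutions of each dph deletion strain were spotted alongside the parental strain. Plates were incubated at 28°C for 6 days and imaged every 24 h.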

Saccharomyces cerevisiae [30] = assay: Antifungal activity against Saccharomyces cerevisiae BY4741 harboring SPS1 YDR523C mutant gene assessed as reduction in fungal growth at 2 ng/ml by spectrophotometry; assay type: functional, organism-based; in short: as §2
Saccharomyces cerevisiae [31] = assay: Antifungal activity against Saccharomyces cerevisiae BY4741 harboring GRR1 YJR090C mutant gene by spectrophotometry; assay type: functional; in short: as §3

Structure (SMILES): CO[C@H]1[C@@H](O)[C@H](O)[C@H](OC[C@@]23C[C@@H]4[C@H](C)CC[C@H]4[C@@]4(C=O)CC2C=C(C(C)C)[C@@]34C(=O)O)O[C@@H]1C [SORDARIN]
- MIC (Saccharomyces cerevisiae [1]): > 0.5 µg/mL
- Activity (Saccharomyces cerevisiae [2]): Active
- MIC (Saccharomyces cerevisiae [3]): > 0.0625 µg/mL
- MIC (Saccharomyces cerevisiae [4]): > 0.0625 µg/mL
- MIC (Saccharomyces cerevisiae [5]): > 0.0625 µg/mL
- Activity (Saccharomyces cerevisiae [6]): 50%
- MIC (Saccharomyces cerevisiae [7]): > 0.0625 µg/mL
- MIC (Saccharomyces cerevisiae [8]): > 0.125 µg/mL
- MIC (Saccharomyces cerevisiae [9]): > 0.125 µg/mL
- MIC (Saccharomyces cerevisiae [10]): > 0.5 µg/mL
- MIC (Saccharomyces cerevisiae [11]): > 0.5 µg/mL
- MIC (Saccharomyces cerevisiae [12]): > 0.5 µg/mL
- MIC (Saccharomyces cerevisiae [13]): > 0.5 µg/mL
- MIC (Saccharomyces cerevisiae [14]): > 0.125 µg/mL
- MIC (Saccharomyces cerevisiae [15]): > 0.5 µg/mL
- MIC (Saccharomyces cerevisiae [16]): > 0.125 µg/mL
- Activity (Saccharomyces cerevisiae [17]): Active
- Activity (Saccharomyces cerevisiae [18]): Active
- MIC (Saccharomyces cerevisiae [19]): > 0.5 µg/mL
- Activity (Saccharomyces cerevisiae [20]): 50%
- MIC (Saccharomyces cerevisiae [21]): > 0.5 µg/mL
- MIC (Saccharomyces cerevisiae [22]): > 0.125 µg/mL
- Activity (Saccharomyces cerevisiae [23]): Active
- MIC (Saccharomyces cerevisiae [24]): > 0.5 µg/mL
- MIC (Saccharomyces cerevisiae [25]): > 0.5 µg/mL
- MIC (Saccharomyces cerevisiae [26]): > 0.125 µg/mL
- MIC (Saccharomyces cerevisiae [27]): > 0.125 µg/mL
- MIC (Saccharomyces cerevisiae [28]): > 0.5 µg/mL
- MIC (Saccharomyces cerevisiae [29]): inactive
- Activity (Saccharomyces cerevisiae [30]): Active
- MIC (Saccharomyces cerevisiae [31]): > 0.5 µg/mL
